This note sets out measurements from ChEMBL document CHEMBL3272032, “Antifolate studies. Activities of 40 potential antimalarial compounds against sensitive and chlorguanide triazine resistant strains of folate-requiring bacteria and Escherichia coli” (J Med Chem, 1977).

The structures appear in SMILES notation. Activity calls are given as the source filed them. The rule behind the calls is not given here.

Assay [1] is described as follows: Antibacterial activity against sensitive Pediococcus cerevisiae ATCC 808 assessed as reduction. It counts as functional. Put shortly:
(§1)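 P. cerevisiae grown with folinic acid at 0.001 μg/ml in the earlier-described medium. Turbidity read on a Klett-Summerson colorimeter. IC50 is the micromolar concentration reducing growth to 50% of control. Top concentration was 1000 μg/ml, or 100 μg/ml when supply was limited.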

Assay [2] has as its system Lacticaseibacillus casei. As to the kind of experiment: Fold increase in resistance, ratio of IC50 for chlorguanide triazine-resistant Lactobacillus casei ATCC 7469 to IC50 for sensitive Lactobacillus casei ATCC 7469. In kind it is functional. Put shortly:
(§2)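 Resistant substrains were made by serial transfer in rising concentrations of cycloguanil, and the most resistant isolate of each organism was used. Both strains were assayed turbidimetrically under identical conditions. FIR = IC50 of the resistant strain divided by IC50 of the sensitive parent.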

Assay [3] concerns Lacticaseibacillus casei. The assay is described as follows: Antibacterial activity against chlorguanide triazine-resistant Lactobacillus casei ATCC 7469 assessed as reduction in growth. In kind it is functional, organism-based. Put shortly:
(§3)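 Folate-requiring strains grown in medium with folic acid, 0.002 µg/ml for S. faecium and 0.001 µg/ml for L. casei; P. cerevisiae given folinic acid, 0.001 µg/ml. Resistant substrains came from serial transfer in rising chlorguanide triazine, and the most resistant were used. Compounds tested up to 1000 µg/ml, or 100 µg/ml when supply was limited. Growth read as Klett turbidity; IC50 is the µM concentration giving 50% growth inhibition.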

The subject of assay [4] is Lacticaseibacillus casei. The assay is described as follows: Antibacterial activity against sensitive Lactobacillus casei ATCC 7469 assessed as reduction. It counts as functional, organism-based. A digest of the protocol: as §3
Assay [5] has as its system Plasmodium berghei. The assay is described as follows: Antimalarial activity against Plasmodium berghei infected in sc dosed mouse assessed as dose required to survivors for period of 60 days. It counts as functional. Put shortly: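 Mice infected with a blood-induced P. berghei inoculum were given one subcutaneous dose in peanut oil. Survivors at 60 days counted as cured. The minimum curative dose is the lowest dose that cured any mouse.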

For assay [6], the system named is Pediococcus. As to the kind of experiment: Fold increase in resistance, ratio of IC50 for chlorguanide triazine-resistant Pediococcus cerevisiae ATCC 808 to IC50 for sensitive Pediococcus cerevisiae ATCC 808. It counts as functional. A digest of the protocol:
as §2

In assay [7] the test system is Enterococcus faecium. The assay is described as follows: Antibacterial activity against sensitive Streptococcus faecium ATCC 8043 assessed as reduction in growth. It counts as functional, organism-based. Put shortly:
as §3

The test system of assay [8] is Escherichia coli. The assay is described as follows: Antibacterial activity against sensitive Escherichia coli ATCC 10536 assessed as reduction in growth. It counts as functional, organism-based. A digest of the protocol:
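Growth inhibition in Sahyun et al. medium plus 0.6% acid-hydrolyzed casein. Growth read as turbidity on a Klett-Summerson photoelectric colorimeter. IC50 is the micromolar concentration giving 50% growth inhibition. Top concentration was 1000 μg/ml, or 100 μg/ml when compound was limited.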

The nature of assay [9]: Antibacterial activity against chlorguanide triazine-resistant Pediococcus cerevisiae ATCC 808 assessed as reduction in growth. It counts as functional. Put shortly:
as §3

Assay [10] has as its system Lacticaseibacillus casei. As to the kind of experiment: Antibacterial activity against sensitive Lactobacillus casei ATCC 7469 assessed as reduction in growth in presence of 0.001 ug/ml folic acid. It counts as functional, organism-based. A digest of the protocol: (§4)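 Folate-requiring strains in the medium of the earlier assay method. Folic acid was 0.002 μg/ml for S. faecium and 0.001 μg/ml for L. casei. Turbidity read on a Klett-Summerson colorimeter. IC50 is the micromolar concentration reducing growth to 50% of control. Top concentration was 1000 μg/ml, or 100 μg/ml if supply was limited.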

In assay [11] the test system is Plasmodium berghei. As to the kind of experiment: Antimalarial activity against Plasmodium berghei infected in sc dosed mouse assessed as active dose required to increase of 100% in mean survival time. In kind it is functional. To be noted: read-out: MED. A digest of the protocol: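 Mice received a standard blood-induced P. berghei inoculum and were then treated with one subcutaneous dose of compound suspended in peanut oil. The minimum active dose is the lowest dose that raised mean survival time by 100%.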

Assay [12] concerns Pediococcus. As to the kind of experiment: Antibacterial activity against chlorguanide triazine-resistant Pediococcus cerevisiae ATCC 808 assessed as reduction in growth in presence of 0.001 ug/ml folinic acid. It counts as functional. Put shortly: as §3
The test system of assay [13] is Pediococcus. The assay is described as follows: Antibacterial activity against sensitive Pediococcus cerevisiae ATCC 808 assessed as reduction in growth in presence of 0.001 ug/ml folinic acid. In kind it is functional. A digest of the protocol: as §1
The test system of assay [14] is Enterococcus faecium. As to the kind of experiment: Antibacterial activity against chlorguanide triazine-resistant Streptococcus faecium ATCC 8043 assessed as reduction in growth. In kind it is functional, organism-based. A digest of the protocol:
as §3

The test system of assay [15] is Enterococcus faecium. The assay is described as follows: Fold increase in resistance, ratio of IC50 for chlorguanide triazine-resistant Streptococcus faecium ATCC 8043 to IC50 for sensitive Streptococcus faecium ATCC 8043. In kind it is functional. Put shortly: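 Resistant S. faecium substrain raised by serial transfer in increasing chlorguanide triazine. IC50 (µM, 50% growth inhibition by turbidity) was found for resistant and parent strains in folic acid (0.002 µg/ml) medium. Fold increase taken as IC50 resistant / IC50 sensitive.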

The subject of assay [16] is Lacticaseibacillus casei. As to the kind of experiment: Antibacterial activity against chlorguanide triazine-resistant Lactobacillus casei ATCC 7469 assessed as reduction in growth in presence of 0.001 ug/ml folic acid. It counts as functional, organism-based. A digest of the protocol:
as §3

For assay [17], the system named is Enterococcus faecium. The assay is described as follows: Antibacterial activity against chlorguanide triazine-resistant Streptococcus faecium ATCC 8043 assessed as reduction in growth in presence of 0.002 ug/ml folic acid. In kind it is functional, organism-based. A digest of the protocol:
as §3

For assay [18], the system named is Enterococcus faecium. As to the kind of experiment: Antibacterial activity against sensitive Streptococcus faecium ATCC 8043 assessed as reduction in growth in presence of 0.002 ug/ml folic acid. It counts as functional, organism-based. Put shortly:
as §4

The subject of assay [19] is Escherichia coli. As to the kind of experiment: Antibacterial activity against sensitive Escherichia coli ATCC 10536 assessed as reduction in growth in presence of p-aminobenzoic acid. In kind it is functional, organism-based. A digest of the protocol:
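Reversal test. Drug inhibition was challenged with PABA in Sahyun et al. medium plus 0.6% acid-hydrolyzed casein. Growth read as turbidity on a Klett-Summerson colorimeter. Scored as reversal or nonreversal of the drug inhibition.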

For `C=C[C@H]1CN2CC[C@H]1C[C@H]2[C@H](O)c1ccnc2ccc(OC)cc12` [QUININE], the IC50 in assay [1] was 780 µM; in assay [3], 1200 µM; in assay [4], 980 µM; in assay [7], above 2500 µM; in [8], 1300 µM; in [9], 850 µM. The IC50 in [14] is above 2500 µM. The “Ratio IC50” value in [2] and in assay [6] was 1 in each case. Besides, the MCD in [5] was above 640 mg/kg. Further, the inhibition result in [10], in assay [12] and in assay [13] was “Active” each time. Besides, in assay [11], the minimal effective dose came to 640 mg/kg.
Consider `Nc1nc(=O)c2c([nH]1)NCC(CCNc1ccc(C(=O)[O-])cc1)N2.[Na+]` (stereo not drawn), for which the “Ratio IC50” value in assay [15] was 800; in [2] it was 0.03. For the same compound, the IC50 in assay [1] was above 2900 µM; in assay [3] it was 0.2 µM; in assay [4], 6 µM; in assay [7] it was 0.009 µM; in assay [14] it was 7.2 µM. For the same compound, the inhibition result in [16], in [17], in assay [10] and in assay [18] was “inactive” throughout. For the same compound, the MCD in assay [5] was above 640 mg/kg. Further, the minimal effective dose in [11] was above 640 mg/kg.
For `Nc1nc(N)c2c(ccc3cc(Br)ccc32)n1`, the entries for the “Ratio IC50” value in [15], in [2] and in [6] were 117, 0.06 and 7.5, respectively. Also, the IC50 worked out at 0.04 µM in assay [1]; 0.06 µM in assay [3]; 1 µM in assay [4]; 0.006 µM in assay [7]; 4.8 µM in [8]; 0.3 µM in assay [9]. Also, the IC50 in assay [14] stood at 0.7 µM. Further, the inhibition result in [16], in [17], in assay [10], in assay [13] and in assay [18] was “inactive” each time. The MCD in assay [5] is above 640 mg/kg. Moreover, the minimal effective dose in [11] turned out to be 640 mg/kg. For the same compound, the inhibition entry in assay [19] is “Active”.
Take `Cc1nc(C)c(Cl)c(O)c1Cl` [CLOPIDOL]: the “Ratio IC50” value in [15] was 0.6; in [2], 0.52; in [6], 1. Further, the IC50 was 833 µM in assay [1]; 885 µM in assay [3]; 1700 µM in assay [4]; 3700 µM in assay [7]; above 5200 µM in [8]; 1000 µM in assay [9]. Further, in assay [14], the IC50 was found to be 2200 µM. Moreover, the inhibition entry in assay [17], in assay [10], in assay [12], in [13] and in assay [18] was “Active” each time. For the same compound, in [5], the MCD is above 640 mg/kg. For the same compound, the minimal effective dose in assay [11] came to 160 mg/kg.
For the compound `Clc1ccc(Nc2nc(NCCCN3CCCC3)c3ccccc3n2)cc1Cl`, the “Ratio IC50” value in assay [15] worked out at 0.7; in assay [2], 0.6; in [6] it was 2. Besides, the IC50 turned out to be 3.5 µM in [1]; 5.7 µM in assay [3]; 10 µM in assay [4]; 32 µM in assay [7]; 10 µM in assay [8]; 7.9 µM in assay [9]. The IC50 in assay [14] turned out to be 22 µM. The inhibition entry in assay [10], in assay [19], in [12], in [13] and in assay [18] was “Active” in each case.
As for `CC(CNc1nc(Nc2ccc(Cl)c(Cl)c2)nc(C(Cl)(Cl)Cl)n1)N(C)C` (stereo not drawn), the “Ratio IC50” value in assay [15] worked out at 1; in assay [2], 0.9; in [6] it was 1. Also, the IC50 in [1] worked out at 5.9 µM; in assay [3] it was 4.9 µM; in [4], 5.7 µM; in assay [7], 14.2 µM; in assay [9], 7.5 µM; in assay [14], 14.6 µM. Besides, the inhibition entry in assay [16], in assay [17], in assay [10], in assay [12], in [13] and in assay [18] was “Active” in each case. Moreover, the MCD in [5] stood at 160 mg/kg. Also, the minimal effective dose in assay [11] was 80 mg/kg.
For `C/C(=C\C(=N\NC(=N)N)c1ccccc1)c1ccccc1`, the results for the “Ratio IC50” value in [15], in [2] and in [6] were 6, 1 and 0.5, respectively. The IC50 in assay [1] stood at 25 µM; in [3], 41 µM; in assay [4] it was 48 µM; in assay [7], 11 µM; in assay [8], 51 µM; in assay [9] it was 13 µM. The IC50 in assay [14] came to 60 µM. The inhibition result in [16], in assay [10], in [19], in assay [12] and in assay [13] was “Active” in each case. In addition, the MCD in assay [5] was above 640 mg/kg. In assay [11], the minimal effective dose worked out at 160 mg/kg. The inhibition entry in assay [18] was “inactive”.
As for `O=C(NO)c1ccc(C(=O)NO)cc1`, the entries for the “Ratio IC50” value in assay [15] and in assay [2] were 3 and 1, respectively. The IC50 in [1] is above 5000 µM; in assay [3] it was 3000 µM; in [4] it was 2600 µM; in assay [7], 1700 µM; in [8] it was above 5000 µM; in assay [14], above 5000 µM. Also, the inhibition result in assay [16], in assay [17], in assay [10] and in assay [18] was “Active” in each case. Further, the MCD in assay [5] turned out to be 640 mg/kg. The minimal effective dose in [11] was determined as 320 mg/kg.
With `CCc1ccc(N2C(N)=NC(N)=NC2(C)C)cc1`, the “Ratio IC50” value in assay [15] is given as above 9700; in assay [2] it was 11; in assay [6] it was above 8. The IC50 in [1] is 42.6 µM; in assay [3], 291 µM; in assay [4], 27.3 µM; in assay [7], 0.036 µM; in [8], 1900 µM; in [9] it was above 355 µM. For the same compound, the IC50 in assay [14] was above 350 µM. Also, the inhibition result in assay [16], in assay [10], in assay [13] and in assay [18] was “inactive” in each case. Moreover, the MCD in assay [5] was above 640 mg/kg. In addition, the minimal effective dose in [11] is 320 mg/kg. Further, the inhibition entry in assay [19] is “Active”.

Usually IC50 stands for the point on the concentration scale where inhibition reaches its midpoint.
